Test results as given in ChEMBL document CHEMBL3792366, “Role of disulfide linkage in action of bis(dialkylaminethiocarbonyl)disulfides as potent double-Edged microbicidal spermicide: Design, synthesis and biology” (Eur J Med Chem, 2016).
≈ marks a conversion by molar mass, not a printed value.

Experiments:
[1] = Spermicidal activity in human sperms assessed as motility measured within 30 secs by phase contrast microscopy; format: functional, Sperm
In short: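 Liquefied human semen (0.05 mL) was added to 0.25 mL test solution and vortexed 10 s at low speed. Motile sperm were scored visually under phase contrast in five fields within 30 s; assays in triplicate; MEC = minimum effective concentration.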

Candida albicans = experiment: Antifungal activity against Candida albicans after 48 hrs by broth microdilution method; format: functional
In short: (§1)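 NCCLS broth microdilution in RPMI 1640 buffered with MOPS; starting inoculum 1–5 × 10^3 CFU/mL; plates incubated at 35 °C; MIC read after 48 h.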

[2] = tested on: Trichophyton mentagrophytes; experiment: Antifungal activity against Trichophyton mentagrophytes after 48 hrs by broth microdilution method; format: functional; in short: as §1
Sporothrix schenckii = experiment: Antifungal activity against Sporothrix schenckii after 48 hrs by broth microdilution method; format: functional; in short: as §1
Trichomonas vaginalis [3] = experiment: Antitrichomonas activity against metronidazole-resistant trophozoite stage of Trichomonas vaginalis ATCC 50143 assessed as cell viability under anaerobic condition after 48 hrs by trypan blue exclusion assay; format: functional; details: ATCC 50143, 48 h
In short: (§2)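 Log-phase T. vaginalis grown in TYM with 10% FCS, vitamin mix and penicillin/streptomycin at 37 °C. Compounds were made as 100 µg/mL DMSO stocks and serially diluted in TYM down to 0.1 µg/mL; DMSO/TYM served as vehicle. Parasites were incubated anaerobically at 37 °C, and viability was checked by trypan blue exclusion from 3 to 48 h. MIC = lowest concentration killing all cells by 48 h; each test was repeated three times.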

Candida parapsilosis = experiment: Antifungal activity against Candida parapsilosis ATCC 22019 after 48 hrs by broth microdilution method; format: functional; details: Lodderomyces parapsilosis, ATCC 22019, 48 h; in short: as §1
Trichomonas vaginalis [4] = experiment: Antitrichomonas activity against trophozoite stage of Trichomonas vaginalis clinical isolate assessed as cell viability under anaerobic condition after 48 hrs by trypan blue exclusion assay; format: functional; in short: as §2
Cryptococcus neoformans = experiment: Antifungal activity against Cryptococcus neoformans after 48 hrs by broth microdilution method; format: functional; in short: as §1

SMILES	MEC [1]	MIC (Candida albicans)	MIC [2]	MIC (Sporothrix schenckii)	MIC (Trichomonas vaginalis [3])	MIC (Candida parapsilosis)	MIC (Trichomonas vaginalis [4])	MIC (Cryptococcus neoformans)
C=CCN1CCN(C(=S)SCCCSC(=S)N2CCN(CC=C)CC2)CC1	0.5%	–	–	–	–	–	–	–
Cc1ccc(S(=O)(=O)N2CCN(C(=S)SSC(=S)N3CCN(S(=O)(=O)c4ccc(C)cc4)CC3)CC2)cc1	>1%	> 76.5 µM	76.5 µM (≈ 48.3 µg/mL)	76.5 µM (≈ 48.3 µg/mL)	> 153 µM	> 76.5 µM	> 153 µM	> 76.5 µM
CCCCCCCCSC(=S)N1CCN(C(=S)SSC(=S)N2CCN(C(=S)SCCCCCCCC)CC2)CC1	1%	35.7 µM (≈ 25 µg/mL)	> 71.5 µM	35.7 µM (≈ 25 µg/mL)	> 143 µM	> 71.5 µM	89.4 µM (≈ 62.5 µg/mL)	35.7 µM (≈ 25 µg/mL)
CCCSC(=S)N1CCN(CCCC#N)CC1	>1%	–	–	–	–	–	–	–
CC(C)(C)OC(=O)N1CCN(C(=S)SSC(=S)N2CCN(C(=O)OC(C)(C)C)CC2)CC1	>1%	> 91.7 µM	> 91.7 µM	> 91.7 µM	> 183 µM	> 91.7 µM	> 183 µM	> 91.7 µM
CCCCN1CCN(C(=S)SCCSC(=S)N2CCN(CCCC)CC2)CC1	0.5%	–	–	–	–	–	–	–
N#CCCCN1CCN(C(=S)SCCSC(=S)N2CCN(CCCC#N)CC2)CC1	0.5%	–	–	–	–	–	–	–
C=CCN1CCN(C(=S)SCSC(=S)N2CCN(CC=C)CC2)CC1	1%	–	–	–	–	–	–	–
CN1CCN(C(=S)SCCCSC(=S)N2CCN(C)CC2)CC1	0.5%	–	–	–	–	–	–	–
CCCCCCSC(=S)N1CCN(C(=S)SSC(=S)N2CCN(C(=S)SCCCCCC)CC2)CC1	1%	77.7 µM (≈ 50 µg/mL)	> 77.7 µM	77.7 µM (≈ 50 µg/mL)	> 155 µM	77.7 µM (≈ 50 µg/mL)	> 155 µM	38.8 µM (≈ 25 µg/mL)
S=C(SSC(=S)N1CCN(C23CC4CC(CC(C4)C2)C3)CC1)N1CCN(C23CC4CC(CC(C4)C2)C3)CC1	1%	84.6 µM (≈ 50 µg/mL)	84.6 µM (≈ 50 µg/mL)	84.6 µM (≈ 50 µg/mL)	> 169 µM	84.6 µM (≈ 50 µg/mL)	> 169 µM	84.6 µM (≈ 50 µg/mL)
S=C(SCCN1CCCCC1)N1CCN(C(=S)SSC(=S)N2CCN(C(=S)SCCN3CCCCC3)CC2)CC1	0.5%	> 71.7 µM	> 71.7 µM	> 71.7 µM	> 143 µM	> 71.7 µM	> 143 µM	> 71.7 µM
CCCCN1CCN(C(=S)SCCC)CC1	>1%	–	–	–	–	–	–	–
CCCCCCCSC(=S)N1CCN(C(=S)SSC(=S)N2CCN(C(=S)SCCCCCCC)CC2)CC1	>1%	> 74.5 µM	> 74.5 µM	74.5 µM (≈ 50 µg/mL)	> 149 µM	74.5 µM (≈ 50 µg/mL)	> 149 µM	74.5 µM (≈ 50 µg/mL)
CCCCCCSC(=S)N1CCN(CCCC#N)CC1	>1%	–	–	–	–	–	–	–
CN1CCN(C(=S)SCSC(=S)N2CCN(C)CC2)CC1	0.5%	–	–	–	–	–	–	–
S=C(SSC(=S)N1CCCCC1)N1CCCCC1 [BIS(PIPERIDINYLTHIOCARBONYL)DISULFIDE]	1%	9.7 µM (≈ 3.11 µg/mL)	19.4 µM (≈ 6.22 µg/mL)	38.9 µM (≈ 12.5 µg/mL)	155 µM (≈ 49.7 µg/mL)	38.9 µM (≈ 12.5 µg/mL)	155 µM (≈ 49.7 µg/mL)	2.4 µM (≈ 0.769 µg/mL)
CCCCCCSC(=S)N1CCN(CCCC)CC1	>1%	–	–	–	–	–	–	–
CCCCN1CCN(C(=S)SCSC(=S)N2CCN(CCCC)CC2)CC1	0.5%	–	–	–	–	–	–	–
CCCCN1CCN(C(=S)SCCCSC(=S)N2CCN(CCCC)CC2)CC1	0.5%	–	–	–	–	–	–	–
C=CCN1CCN(C(=S)SCCCCCC)CC1	>1%	–	–	–	–	–	–	–
N#CCCCN1CCN(C(=S)SCSC(=S)N2CCN(CCCC#N)CC2)CC1	0.5%	–	–	–	–	–	–	–
OC(Cn1cncn1)(Cn1cncn1)c1ccc(F)cc1F [FLUCONAZOLE]	–	0.39 µM (≈ 0.119 µg/mL)	0.39 µM (≈ 0.119 µg/mL)	0.39 µM (≈ 0.119 µg/mL)	–	0.39 µM (≈ 0.119 µg/mL)	–	0.19 µM (≈ 0.0582 µg/mL)
N#CCCCN1CCN(C(=S)SCCCSC(=S)N2CCN(CCCC#N)CC2)CC1	0.5%	–	–	–	–	–	–	–
C=CCN1CCN(C(=S)SCCSC(=S)N2CCN(CC=C)CC2)CC1	0.5%	–	–	–	–	–	–	–
CN1CCN(C(=S)SCCSC(=S)N2CCN(C)CC2)CC1	0.5%	–	–	–	–	–	–	–
C=CCN1CCN(C(=S)SCCC)CC1	>1%	–	–	–	–	–	–	–
